From ChEMBL document CHEMBL1122921, “Stereoselective antitumor properties in the Lewis lung carcinoma model using bis(morpholinomethyl) derivatives of tricyclic bis(dioxopiperazines)” (1985)
Several values for one entry are separate records, joined by “and”; a condition that tells them apart may be missing. Identical values can stand only once.

Columns and labels:
Mus musculus [1] = organism: Mus musculus; assay: Average lung weight of mice was determined; assay type: functional
Outline: (§1)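 Female BDF1 mice (19–21 g), 10 per group. Lewis lung carcinoma, 10^5 cells in 0.05 mL, implanted in the right hind leg on day 0, and the leg amputated on day 10. Dosing was 160 mg/kg ip in 0.9% NaCl made daily, either from -1 h on day 0 q2d×5 (preamputation) or from day 11 q2d×4 (postamputation). Survivors were killed and autopsied on day 50, and values were averaged over all 10 mice. ILS ≥25% is taken as activity.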

Mus musculus [2] = organism: Mus musculus; assay: compound was tested against autopsying on day 50th metastasis( >2 mm size.) in mice.; assay type: functional
Outline: (§2)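 Female BDF1 mice (19–21 g), 10 per group, were implanted with 10^5 Lewis lung cells in the right hind leg on day 0, with leg amputation on day 10. Dosing was 160 mg/kg ip, either from −1 h on day 0 q2d×5 or from day 11 q2d×4, in saline prepared daily. Survivors were killed on day 50, and lung metastases were counted by size. Values are averages over 10 mice, dying and killed.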

Mus musculus [3] = organism: Mus musculus; assay: compound was tested against autopsying on day 50th metastasis( <[…] mm size.) in mice.; assay type: functional
Outline: (§3)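 Female BDF1 mice (19–21 g) were implanted with Lewis lung carcinoma on day 0 and amputated on day 9. Dosing was 160 mg/kg ip from day 9, q2d×4, as a suspension or solution in 0.9% NaCl. Dying mice and mice killed on day 50 were autopsied to count metastases (<2 mm, >2 mm) and mice bearing metastases.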

Mus musculus [4] = organism: Mus musculus; assay: Average body weight of mice was determined; assay type: functional
Outline: (§4)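 Female BDF1 mice (19–21 g), 8–9 per group. Lewis lung carcinoma implanted on day 0 and the leg amputated on day 9. From day 9, 160 mg/kg ip q2d×4, given as a suspension or solution in 0.9% NaCl. Mice dying and those killed on day 50 were autopsied for body weight, lung weight, metastases (<2 or >2 mm) and metastasis incidence. Median survival and ILS were recorded, with ≥25% ILS taken as activity.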

Mus musculus [5] = assay: Median survival time of 10 BDF1 mice was tested after administration of compound (Preamputation schedule 160 mg/kg); assay type: functional; outline: as §1
Mus musculus [6] = organism: Mus musculus; assay: Number of 50-day survivors Out of 9 mice; assay type: functional; outline: as §4
Mus musculus [7] = organism: Mus musculus; assay: Number of mice with metastasis out of 9 mice tested; assay type: functional; outline: as §3
Mus musculus [8] = organism: Mus musculus; assay: Compound was tested against autopsying on day 50th metastasis( 1-2 mm size) in mice; assay type: functional; outline: as §2
Mus musculus [9] = organism: Mus musculus; assay: Average lung weight per mouse was determined; assay type: functional
Outline: (§5)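 Female BDF1 mice (19–21 g) implanted with Lewis lung carcinoma on day 0. The tumour-bearing leg was amputated on day 9 or 10. Dosing was 160 mg/kg ip q2d in 0.9% NaCl. Dying mice were autopsied, and survivors were killed and autopsied on day 50.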

Mus musculus [10] = organism: Mus musculus; assay: (§6) Percent of mice without metastasis.; assay type: functional
Mus musculus [11] = organism: Mus musculus; assay: Number of 50-day survivors out of 10 mice; 2 mice died out of 6 with one metastasis each (5mm i.d.); assay type: functional
Mus musculus [12] = organism: Mus musculus; assay: Compound was tested against autopsying on day 50th metastasis( <1 mm size) in mice; assay type: functional; outline: as §2
Mus musculus [13] = organism: Mus musculus; assay: Number of 50-day survivors Out of 10 mice; assay type: functional; outline: as §1
Mus musculus [14] = organism: Mus musculus; assay: Average lung weight per mouse.; assay type: functional; outline: as §5
Mus musculus [15] = organism: Mus musculus; assay: compound was tested against autopsying on day 50th metastasis( 1-2 mm size.) in mice.; assay type: functional; outline: as §2
Mus musculus [16] = organism: Mus musculus; assay: Average number of metastasis per mouse.; assay type: functional; outline: as §5
Mus musculus [17] = organism: Mus musculus; assay: as §6; assay type: functional; remark: listed apart in the source
Mus musculus [18] = organism: Mus musculus; assay: compound was tested against autopsying on day 50th metastasis( <1 mm size.) in mice.; assay type: functional; outline: as §2
Mus musculus [19] = organism: Mus musculus; assay: Compound was tested against autopsying on day 50th metastasis( >2 mm size) in mice; assay type: functional; outline: as §2
Mus musculus [20] = assay: Median survival time of 10 BDF1 mice was tested after administration of compound (Postamputation schedule 160 mg/kg)
Mus musculus [21] = organism: Mus musculus; assay: Compound was tested against autopsying on day 50th metastasis( <2 mm size) in mice; assay type: functional; outline: as §4
Mus musculus [22] = organism: Mus musculus; assay: Percent increase in life span was measured in mice; assay type: functional; outline: as §1
Mus musculus [23] = organism: Mus musculus; assay: Number of 50-day survivors out of 9 mice; assay type: functional; outline: as §4
Mus musculus [24] = assay: Median survival time of 10 BDF1 mice was tested for compound (Postamputation schedule 160 mg/kg); assay type: functional; outline: as §1
Mus musculus [25] = organism: Mus musculus; assay: Number of mice with metastasis Out of 9 mice; assay type: functional; outline: as §4
Mus musculus [26] = organism: Mus musculus; assay: Number of 50-day survivors Out of 8 mice; assay type: functional; outline: as §4
Mus musculus [27] = organism: Mus musculus; assay: Compound was tested against autopsying on day 50th metastasis( >2 mm size.) in mice.; assay type: functional; outline: as §1
Mus musculus [28] = organism: Mus musculus; assay: Compound was tested against autopsying on day 50th metastasis( <2 mm size.) in mice.; assay type: functional; outline: as §4
Mus musculus [29] = organism: Mus musculus; assay: Number of mice with metastasis Out of 8 mice; assay type: functional; outline: as §4

Row | Compound | Lung weight (Mus musculus [1]) | Average No. of metastasis (Mus musculus [2]) | Body weight (Mus musculus [4]) | MST (Mus musculus [5]) | N/T (Mus musculus [6]) | M/T (Mus musculus [7]) | Lung weight (Mus musculus [9]) | Average No. of metastasis (Mus musculus [12]) | Average No. of metastasis (Mus musculus [16]) | Mice (Mus musculus [17]) | Average No. of metastasis (Mus musculus [19]) | MST (Mus musculus [20]) | Average No. of metastasis (Mus musculus [21]) | ILS (Mus musculus [22]) | other results
1 | O=C1CN2CCN3CC(=O)N(CN4CCOCC4)C(=O)[C@H]3C2C(=O)N1CN1CCOCC1 (stereo in doubt; form 1) | 369 mg | 3 count | 19.9 g | 39 days | 7 | 1 | – | – | – | – | – | – | – | – | Average No. of metastasis (Mus musculus [3]): 0 count
2 | O=C1CN2CCN3CC(=O)N(CN4CCOCC4)C(=O)[C@H]3C2C(=O)N1CN1CCOCC1 (stereo in doubt; form 2) | – | 4.8 count | – | 39 days | – | – | 641 mg | 1 count | 12.8 and 7.7 | 40% | 8.3 count | – | – | – | Average No. of metastasis (Mus musculus [8]): 3.5 count; Mice (Mus musculus [10]): 40%; N/T (Mus musculus [11]): 6; N/T (Mus musculus [13]): 4; Lung weight (Mus musculus [14]): 538 mg; Average No. of metastasis (Mus musculus [15]): 2.6 count; Average No. of metastasis (Mus musculus [18]): 0.3 count
3 | O=C1CN2CCN3CC(=O)N(CN4CCOCC4)C(=O)[C@@H]3C2C(=O)N1CN1CCOCC1 (stereo partly drawn) | 564 mg | – | 19.4 g | – | 5 | 4 | – | – | – | – | 9 count | >50 days | 0 count | >49% | –
4 | O=C1CN2CCN3CC(=O)N(CN4CCOCC4)C(=O)[C@H]3C2C(=O)N1CN1CCOCC1 (stereo in doubt; 3) | – | – | – | 38.5 days | 5 | – | 754 mg and 752 mg | 0.2 count | 15 and 13.8 | 30% and 20% | – | – | – | – | N/T (Mus musculus [23]): 5; MST (Mus musculus [24]): 35 days
5 | O=C1CN2CCN3CC(=O)NC(=O)[C@@H]3C2C(=O)N1 (stereo partly drawn) | 749 mg | – | 17.7 g | – | 2 | – | – | – | – | – | 13 count | 39 days | 2 count | 16% | M/T (Mus musculus [25]): 7
6 | O=C1CN2CCN3CC(=O)NC(=O)[C@H]3C2C(=O)N1 (stereo partly drawn) | 813 mg | – | 17.8 g | – | – | – | – | – | – | – | – | 45 days | – | 34% | N/T (Mus musculus [26]): 3; Average No. of metastasis (Mus musculus [27]): 14%; Average No. of metastasis (Mus musculus [28]): 1%; M/T (Mus musculus [29]): 5
